Compound activity: PubChem, several laboratories
Most compounds without a hit are left out; they make up all but 2.3% or so of the library.
PAFAH1B2 FP inh = PAFAH1B2 enzyme inhibitors, primary screen, biochemical, fluorescence polarization, human; recombinant PAFAH1B2, FP-rhodamine activity probe; inhibition, % at 3.39 µM; 340,000 tested, 1.2% active;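 active means inhibition above the mean of all tested compounds plus 3 SD, cut at about 24% in these data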;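 further: 0% = enzyme with DMSO and 100% = wells lacking PAFAH1B2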
PAFAH2 inh = PAFAH2 enzyme inhibitors, primary screen, biochemical, fluorescence polarization, human; inhibition, % at 3.39 µM; recombinant PAFAH2, FP-rhodamine activity probe; 340,000 tested, 0.99% active; Platelet-activating factor acetylhydrolase 2, cytoplasmic (Homo sapiens), Q99487;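 active means inhibition above the mean over all tested compounds plus 3 SD, cut at about 30% in these data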;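 further: inhibitors block probe labeling of enzyme so polarization drops; 0% = enzyme with DMSO and 100% = wells lacking PAFAH2 protein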
PAFAH1B3 inh = PAFAH1B3 enzyme inhibitors, primary screen, biochemical, fluorescence polarization, human; recombinant PAFAH1B3, FP-rhodamine probe; Platelet-activating factor acetylhydrolase IB subunit alpha1 (Homo sapiens), Q15102; inhibition, % at 3.39 µM; AID 492972, 2010; 340,000 tested, 0.28% active;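 active means inhibition above the screen-wide average of all tested compounds plus 3 SD, cut at about 25% in these data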;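 further: 0% = enzyme with DMSO only and 100% = wells lacking PAFAH1B3 protein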
Target sequence (Q15102 whole entry, looked up): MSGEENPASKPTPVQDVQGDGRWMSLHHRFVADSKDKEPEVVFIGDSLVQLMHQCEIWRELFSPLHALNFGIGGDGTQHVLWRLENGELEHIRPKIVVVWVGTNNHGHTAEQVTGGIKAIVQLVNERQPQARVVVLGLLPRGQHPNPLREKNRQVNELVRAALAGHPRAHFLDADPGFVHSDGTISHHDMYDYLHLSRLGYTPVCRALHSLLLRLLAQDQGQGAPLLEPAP
Apaf1 inhib = inhibitors of human Apaf-1 apoptosome, primary screen, biochemical, DEVD-Rh110 fluorescence, uHTS | 330,000 tested, 0.71% active | inhibition, % at 20 µM | AID 489030, 2010 | reconstituted apoptosome caspase-3 activity | Apoptotic protease-activating factor 1 (Homo sapiens), O14727; active means inhibition of at least 40% at 20 µM;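 further: plate controls were DMSO wells for no effect and DEVD-CHO caspase inhibitor wells for full effect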
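Material: reconstituted apoptosome with Apaf-1, cytochrome c, caspase-9, procaspase-3, dATP. Technique: Rh110 fluorescence intensity. Buffer or medium: pH 7.5 Hepes buffer with CHAPS, BSA, DTT. Times: 30 min plus 50 min, RT.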
TDP2 inh = human TDP2 enzyme inhibitors, primary screen, biochemical, epi absorbance, recombinant enzyme | T5PNP hydrolysis, p-nitrophenol absorbance 415 nm | Tyrosyl-DNA phosphodiesterase 2 (Homo sapiens), O95551 | inhibition, % at 12.8 µM | 370,000 tested, 0.34% active | AID 720702, 2013;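 active means inhibition above the mean of all tested compounds plus 3 SD, set per campaign, cut at about 25% in these data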;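 further: 0% = DMSO with enzyme and 100% = buffer with substrate but no TDP2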
Target sequence (O95551 whole entry, looked up): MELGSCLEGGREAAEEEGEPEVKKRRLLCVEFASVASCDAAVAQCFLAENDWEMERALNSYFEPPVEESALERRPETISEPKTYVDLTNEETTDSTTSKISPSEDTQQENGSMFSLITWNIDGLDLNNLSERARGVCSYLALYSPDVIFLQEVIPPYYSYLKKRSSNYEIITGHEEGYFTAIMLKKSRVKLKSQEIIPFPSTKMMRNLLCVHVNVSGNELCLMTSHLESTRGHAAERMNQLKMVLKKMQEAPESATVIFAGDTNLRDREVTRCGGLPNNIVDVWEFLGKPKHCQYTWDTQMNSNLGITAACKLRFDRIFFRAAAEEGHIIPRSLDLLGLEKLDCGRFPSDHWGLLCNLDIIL
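test system = human TDP2 enzyme | input = TDP2 enzyme at 120 nM final | medium = 50 mM Tris-HCl pH 7.5 with Mg2+, KCl, DTT, BSA | also added = T5PNP substrate, 5 mM | times = 2 h at 37 °C | technique = epi absorbance | benchmarks = high control without enzyme, low control DMSO plus TDP2 | replication = each compound tested once, singlicate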
PAFAH2 confirm = PAFAH2 enzyme inhibitors, confirmation, biochemical, fluorescence polarization, human; shares compounds with PAFAH2 inh; 2,300 tested, 65% active; recombinant PAFAH2, FP-rhodamine activity probe; inhibition, % at 3.39 µM;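 active means mean inhibition over three repeats above a set limit taken from the earlier primary screen, cut at about 30% in these data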;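 further: inhibitor blocks binding of rhodamine activity probe so polarization falls; 0% = enzyme with DMSO and 100% = wells lacking PAFAH2 protein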
Numbers without * were called inactive.

`COc1ccc(/C=C/C(=O)OCC(=O)Nc2cccc(C(C)=O)c2)cc1` gave PAFAH1B2 FP inh 0.1, PAFAH2 inh 90.2*, PAFAH1B3 inh 0.9, Apaf1 inhib 7.1, TDP2 inh 1.4 and PAFAH2 confirm 80.6*.
For O=C(COC(=O)/C=C/c1ccc(OC(F)F)cc1)Nc1cccc(S(=O)(=O)N2CCCC2)c1 the results were PAFAH1B2 FP inh -4.9, PAFAH2 inh 34.3*, PAFAH1B3 inh -12.6, Apaf1 inhib 12.7, TDP2 inh 16.9 and PAFAH2 confirm 36.9*.
Screening Cc1oc(-c2ccccc2)nc1C(=O)Nc1nccs1 returned PAFAH1B2 FP inh 4.4, PAFAH2 inh 31.9*, PAFAH1B3 inh 3.4, Apaf1 inhib 12.2, TDP2 inh -4.5 and PAFAH2 confirm 1.0.
Cc1cc(=O)oc2c3c(cc(OCC(=O)NC(C)C)c12)OC(C)(C)CC3 was read as PAFAH1B2 FP inh -2.1, PAFAH2 inh 10.8, PAFAH1B3 inh -2.5 and TDP2 inh -10.6.
O=C(NC1CCCCN(Cc2cccc(C(F)(F)F)c2)C1=O)c1cccc(C(F)(F)F)c1 (stereo not drawn) was read as TDP2 inh 4.4.
`CN(C(=O)COC(=O)c1ccc2c(c1)OCCO2)C1CCCCC1` gave PAFAH1B2 FP inh 2.2, PAFAH2 inh 68.9*, PAFAH1B3 inh 1.3, Apaf1 inhib -4.4, TDP2 inh -12.7 and PAFAH2 confirm 61.1*.
Screening C=CCOC(=O)N[C@H](c1ccc(-c2ccccc2)cc1)[C@H](C)/C=C/CC(=O)OC returned TDP2 inh 10.4.
For CCOC(=O)CC[C@@]1(C(=O)OCC)C[C@@H](CC(=O)NCc2ccc(OC)c(OC)c2)C(=O)N2CCCC=C21 the results were TDP2 inh -5.2.
N#CCCCc1cn(-c2cccc(-c3noc4c3C(=O)N(CC(=O)N3CCOCC3)CC4)c2)nn1 was read as TDP2 inh -2.5.
For C/C=C/C(=O)OCC(=O)Nc1cc(-c2cc(C)c(C)cc2C)nn1-c1ccccc1 the results were PAFAH1B2 FP inh -0.6, PAFAH2 inh 40.8*, PAFAH1B3 inh -4.3, Apaf1 inhib 13.5, TDP2 inh -4.7 and PAFAH2 confirm 30.2*.
For O=C(COC(=O)c1ccco1)Nc1ccc([N+](=O)[O-])cc1Cl the results were PAFAH1B2 FP inh 0.6, PAFAH2 inh 40.6*, PAFAH1B3 inh 6.0, Apaf1 inhib 0.1, TDP2 inh 4.0 and PAFAH2 confirm 22.9.
For C#CCNC(=O)C[C@H]1C[C@@]2(C(=O)OC)C(=C[C@H](C(C)(C)C)O[C@@H]2C)N(CCC2=CCCCC2)C1=O the results were TDP2 inh -2.9.
`N/C(=N\OC(=O)c1cccs1)C1(c2ccc(Cl)cc2Cl)CC1` gave PAFAH1B2 FP inh 7.1, PAFAH2 inh 58.0*, PAFAH1B3 inh 5.5, Apaf1 inhib 4.2, TDP2 inh -7.0 and PAFAH2 confirm 30.2*.
CCC1CN(C(=O)NCc2ccc(C)cc2)c2cc(C)ccc2O1 (stereo not drawn) was read as PAFAH1B2 FP inh -5.0, PAFAH2 inh -4.1, PAFAH1B3 inh 5.6, Apaf1 inhib 16.7 and TDP2 inh -4.2.
For Cc1nn(-c2ccccc2)c(C)c1/C=C/C(=O)OCC(=O)Nc1ncc(C(F)(F)F)cc1Cl the results were PAFAH1B2 FP inh -0.7, PAFAH2 inh 45.1*, PAFAH1B3 inh 1.9, Apaf1 inhib 13.6, TDP2 inh 5.1 and PAFAH2 confirm 35.5*.
For C=CCNC(=O)/C(C#N)=C/c1ccccc1Cl the results were PAFAH1B2 FP inh -3.7, PAFAH2 inh 3.8, PAFAH1B3 inh -4.5, Apaf1 inhib 9.7 and TDP2 inh 2.2.
COc1cc(OC)c(N(C)C(=O)c2cc3c(s2)-c2ccccc2S(=O)(=O)C3)cc1Cl was read as PAFAH1B2 FP inh 6.0, PAFAH2 inh 31.2*, PAFAH1B3 inh 10.0, Apaf1 inhib 15.9, TDP2 inh 6.0 and PAFAH2 confirm 2.7.
For O=C(COC(=O)c1ccc(O)cc1)Nc1ccccc1[N+](=O)[O-] the results were PAFAH1B2 FP inh 0.1, PAFAH2 inh 68.9*, PAFAH1B3 inh 6.4, Apaf1 inhib -8.6, TDP2 inh -4.4 and PAFAH2 confirm 67.5*.
`CCOC(=O)C1=C(C)N=c2s/c(=C\c3ccc(O)c([N+](=O)[O-])c3)c(=O)n2C1c1ccccc1OC` (stereo not drawn) gave PAFAH1B2 FP inh 14.6, PAFAH2 inh 35.5*, PAFAH1B3 inh 20.1, Apaf1 inhib 14.8, TDP2 inh 16.9 and PAFAH2 confirm 25.1.
For CN(C)S(=O)(=O)c1ccc(Cl)c(NC(=O)COC(=O)c2ccc(O)cc2)c1 the results were PAFAH1B2 FP inh 1.8, PAFAH2 inh 59.4*, PAFAH1B3 inh 6.9, Apaf1 inhib -3.4, TDP2 inh -3.0 and PAFAH2 confirm 54.8*.
For Oc1oc(-c2ccccc2)nc1C=NCc1ccccc1 the results were PAFAH1B2 FP inh 4.5, PAFAH2 inh 45.1*, PAFAH1B3 inh 11.2, Apaf1 inhib 19.4, TDP2 inh -0.4 and PAFAH2 confirm 37.3*.
Screening O=C(COC(=O)/C=C/c1ccccc1)NC1CCCCC1 returned PAFAH1B2 FP inh 2.7, PAFAH2 inh 76.3*, PAFAH1B3 inh 3.0, Apaf1 inhib 5.0, TDP2 inh -6.8 and PAFAH2 confirm 82.9*.
`O=C(CSc1nc2ccccc2nc1N1CCOCC1)NCc1ccc(Cl)cc1Cl` gave TDP2 inh 10.7.
COc1ccc(CN2C(=O)[C@]3(NCCc4c3[nH]c3ccc(OC)cc43)c3cc(F)ccc32)cc1 was read as TDP2 inh 0.7.
`CCOc1cc(/C=C2\C(=O)ON=C2c2ccccc2)cc(Br)c1O` gave PAFAH1B2 FP inh 7.4, PAFAH2 inh 27.4, PAFAH1B3 inh 3.7, Apaf1 inhib 9.3 and TDP2 inh -5.3.
O=C(COC(=O)c1cccc(S(=O)(=O)N2CCCC2)c1)Nc1ccccc1 was read as PAFAH1B2 FP inh 4.8, PAFAH2 inh 72.4*, PAFAH1B3 inh 8.0, Apaf1 inhib 19.9, TDP2 inh 10.8 and PAFAH2 confirm 76.3*.
Screening CC(NC(=O)Cn1ccsc1=N)C12CC3CC(CC(C3)C1)C2 (stereo not drawn) returned PAFAH1B2 FP inh 8.0, PAFAH2 inh 19.5, PAFAH1B3 inh -0.3, Apaf1 inhib -1.8 and TDP2 inh 8.4.
